Measurements published in ChEMBL document CHEMBL4825702, “5-Aminonaphthalene derivatives as selective nonnucleoside nuclear receptor binding SET domain-protein 2 (NSD2) inhibitors for the treatment of multiple myeloma” (Eur J Med Chem, 2021).
Activity calls are given as the source filed them. No cut-off for these calls is given here.

Key:
[1] = target: Histone-lysine N-methyltransferase, H3 lysine-36 specific (Homo sapiens, UniProt Q96L73); experiment: Inhibition of NSD1 (unknown origin) using SAM as substrate preincubated for 10 mins followed by substrate addition measured after 4 hrs by AlphaLISA method
Sequence of Histone-lysine N-methyltransferase, H3 lysine-36 specific (Q96L73 whole entry): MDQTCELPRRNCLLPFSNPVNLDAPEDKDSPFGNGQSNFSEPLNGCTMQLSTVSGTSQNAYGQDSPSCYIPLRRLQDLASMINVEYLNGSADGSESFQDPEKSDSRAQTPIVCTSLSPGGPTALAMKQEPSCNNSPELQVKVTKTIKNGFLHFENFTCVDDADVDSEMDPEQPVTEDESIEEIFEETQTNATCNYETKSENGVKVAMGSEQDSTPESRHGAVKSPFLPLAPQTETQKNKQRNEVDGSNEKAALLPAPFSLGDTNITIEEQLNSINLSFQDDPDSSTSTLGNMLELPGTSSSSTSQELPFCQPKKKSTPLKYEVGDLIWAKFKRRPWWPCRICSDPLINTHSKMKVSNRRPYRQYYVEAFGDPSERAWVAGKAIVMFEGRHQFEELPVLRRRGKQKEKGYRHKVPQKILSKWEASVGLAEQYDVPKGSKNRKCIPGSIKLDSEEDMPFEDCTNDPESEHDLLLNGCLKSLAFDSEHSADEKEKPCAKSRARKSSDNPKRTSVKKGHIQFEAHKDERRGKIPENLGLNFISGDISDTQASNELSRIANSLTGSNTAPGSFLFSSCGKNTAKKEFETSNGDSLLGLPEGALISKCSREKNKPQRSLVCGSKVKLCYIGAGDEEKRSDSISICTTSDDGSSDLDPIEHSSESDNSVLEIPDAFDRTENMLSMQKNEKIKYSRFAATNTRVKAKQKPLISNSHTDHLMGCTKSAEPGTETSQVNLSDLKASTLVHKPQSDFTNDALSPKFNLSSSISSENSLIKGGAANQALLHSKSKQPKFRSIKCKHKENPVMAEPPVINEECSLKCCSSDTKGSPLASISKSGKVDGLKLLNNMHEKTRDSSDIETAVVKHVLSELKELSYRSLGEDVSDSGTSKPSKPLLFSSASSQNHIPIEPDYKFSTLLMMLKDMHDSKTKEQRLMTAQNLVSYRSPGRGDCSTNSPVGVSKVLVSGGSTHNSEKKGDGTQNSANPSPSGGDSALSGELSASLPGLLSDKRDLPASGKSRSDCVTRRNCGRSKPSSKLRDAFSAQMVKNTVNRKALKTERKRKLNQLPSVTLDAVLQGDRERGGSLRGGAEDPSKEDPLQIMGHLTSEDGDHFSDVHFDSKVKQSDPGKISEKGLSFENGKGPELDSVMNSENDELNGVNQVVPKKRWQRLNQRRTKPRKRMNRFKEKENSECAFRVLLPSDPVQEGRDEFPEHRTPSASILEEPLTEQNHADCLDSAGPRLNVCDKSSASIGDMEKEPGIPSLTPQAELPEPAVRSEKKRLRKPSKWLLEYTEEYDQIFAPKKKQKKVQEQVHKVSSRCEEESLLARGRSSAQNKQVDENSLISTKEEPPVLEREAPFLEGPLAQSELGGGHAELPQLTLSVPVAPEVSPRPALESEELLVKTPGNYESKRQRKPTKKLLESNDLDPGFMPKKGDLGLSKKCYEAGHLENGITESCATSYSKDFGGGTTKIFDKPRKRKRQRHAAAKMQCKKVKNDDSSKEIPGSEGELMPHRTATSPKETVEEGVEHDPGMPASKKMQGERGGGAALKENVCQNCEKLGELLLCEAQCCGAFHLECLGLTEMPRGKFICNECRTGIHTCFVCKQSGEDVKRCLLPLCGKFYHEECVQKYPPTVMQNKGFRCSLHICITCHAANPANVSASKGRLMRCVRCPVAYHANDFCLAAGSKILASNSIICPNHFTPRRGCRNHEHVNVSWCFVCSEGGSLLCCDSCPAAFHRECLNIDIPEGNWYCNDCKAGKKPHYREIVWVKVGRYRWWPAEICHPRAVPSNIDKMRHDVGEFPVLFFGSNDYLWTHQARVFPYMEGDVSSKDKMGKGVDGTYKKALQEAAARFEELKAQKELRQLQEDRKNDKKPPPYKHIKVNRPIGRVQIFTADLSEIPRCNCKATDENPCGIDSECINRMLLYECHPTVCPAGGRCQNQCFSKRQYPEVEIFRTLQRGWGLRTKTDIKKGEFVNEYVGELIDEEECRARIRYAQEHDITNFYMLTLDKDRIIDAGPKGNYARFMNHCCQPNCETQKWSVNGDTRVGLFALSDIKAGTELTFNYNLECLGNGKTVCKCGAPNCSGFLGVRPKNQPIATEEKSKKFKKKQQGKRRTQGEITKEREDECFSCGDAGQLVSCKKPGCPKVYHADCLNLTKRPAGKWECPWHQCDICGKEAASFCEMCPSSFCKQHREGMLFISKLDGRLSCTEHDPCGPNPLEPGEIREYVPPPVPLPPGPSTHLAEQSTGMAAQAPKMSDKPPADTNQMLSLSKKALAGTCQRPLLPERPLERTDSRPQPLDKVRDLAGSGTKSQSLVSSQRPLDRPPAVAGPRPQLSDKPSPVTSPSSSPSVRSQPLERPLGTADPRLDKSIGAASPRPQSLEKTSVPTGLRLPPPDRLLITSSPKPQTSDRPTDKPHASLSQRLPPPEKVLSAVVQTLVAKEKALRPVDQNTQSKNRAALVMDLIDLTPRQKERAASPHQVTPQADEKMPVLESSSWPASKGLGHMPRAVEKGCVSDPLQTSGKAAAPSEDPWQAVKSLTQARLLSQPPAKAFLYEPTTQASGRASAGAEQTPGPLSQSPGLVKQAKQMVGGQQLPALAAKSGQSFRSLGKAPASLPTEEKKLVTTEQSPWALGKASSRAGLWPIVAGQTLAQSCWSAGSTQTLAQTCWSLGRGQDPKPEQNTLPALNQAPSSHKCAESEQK

RS4-11 [2] = experiment: Antiproliferative activity against human RS4-11 cells assessed as reduction in cell viability at 1 to 100 uM by CCK8 assay; type: functional, cell-based; conditions: dose 1-100 µM, time 6.0 day, TDE = time-dependent effect
KMS-11 [3] = experiment: Antiproliferative activity against human KMS-11 cells assessed as reduction in cell viability at 1 to 100 uM by CCK8 assay; type: functional, cell-based; conditions: dose 1-100 µM, time 6.0 day, TDE = time-dependent effect
[4] = Tmax in CD-1 mouse at 2 mg/kg, ip measured up to 24 hrs by LC-MS/MS; type: ADME, organism-based; conditions: in vivo
Procedure, shortened: (§1)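 CD-1 mice dosed at 2 mg/kg i.p. or i.v., n = 3 per group. Blood sampled at 0, 0.083, 0.25, 0.5, 1, 2, 4, 6, 8 and 24 h and spun for plasma. Internal standard added, deproteinized with methanol/acetonitrile (1:1), supernatant diluted and analysed by LC/MS/MS.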

[5] = Cmax in CD-1 mouse at 2 mg/kg, ip measured up to 24 hrs by LC-MS/MS; type: ADME, organism-based; design: route intraperitoneal, dose 2 mg/kg, time <=24; conditions: in vivo
Procedure, shortened: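 CD-1 mice given a single 2 mg/kg dose i.p. or i.v. (n = 3 per group). Blood sampled at 0, 0.083, 0.25, 0.5, 1, 2, 4, 6, 8 and 24 h and centrifuged for plasma, with internal standard added. Plasma deproteinized with methanol/acetonitrile (1:1), supernatant diluted with acetonitrile/water, and compound measured by LC/MS/MS.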

[6] = MRT in CD-1 mouse at 2 mg/kg, ip measured up to 24 hrs by LC-MS/MS; type: ADME, organism-based; conditions: in vivo; procedure, shortened: as §1
RS4-11 [7] = experiment: Antitumor activity against human RS4-11 cells xenografted in SCID mouse assessed as tumor growth inhibition at 25 mg/kg, ip qd administered consecutively for 21 days relative to control; conditions: RS4-11, ip, 504 h, read-out: TGI
RS4-11 [8] = experiment: Induction of apoptosis in human RS4-11 cells incubated for 72 hrs by annexin-V/FITC and propidium iodide staining based flow cytometry analysis; type: functional, cell-based; conditions: dose 5-10 µM
KMS-11 [9] = experiment: Induction of apoptosis in human KMS-11 cells incubated for 72 hrs by annexin-V/FITC and propidium iodide staining based flow cytometry analysis; type: functional, cell-based; conditions: dose 5-10 µM
MV4-11 = experiment: cells; conditions: Homo sapiens, MV4-11, 72 h, read-out: Activity
RS4-11 [10] = experiment: Antiproliferative activity against human RS4-11 cells assessed as reduction in cell viability incubated for 6 days by CCK8 assay; conditions: RS4-11, 6 days
NCI-H929 = experiment: Antiproliferative activity against human NCI-H929 cells assessed as reduction in cell viability incubated for 6 days by CCK8 assay
OCI-AML-5 = experiment: Antiproliferative activity against human OCI-AML5 cells assessed as reduction in cell viability incubated for 6 days by CCK8 assay
Pfeiffer = experiment: Antiproliferative activity against human Pfeiffer cells assessed as reduction in cell viability incubated for 6 days by CCK8 assay
[11] = Inhibition of PAK1 transcriptional activity in human KMS-11 cells assessed as reduction in H3K36 methylation at 10 uM measured after 72 hrs by chip q-PCR analysis

IC50 [1]: > 20 µM
Tmax [4]: 4.98 min
Cmax [5]: 0.433 µg/mL
MRT [6]: 31.9 min
IC50 (RS4-11 [10]): 0.52 µM
inhibition [11]: Active
SMILES: Cl.Nc1cccc2c(S(=O)(=O)NCc3ccccc3)cccc12
Activity (RS4-11 [2]): Tde
Activity (KMS-11 [3]): Tde
inhibition in vivo at 25 mg/kg (RS4-11 [7]): 43.6%
Activity (RS4-11 [8]): Dose-Dependent Effect
Activity (KMS-11 [9]): Dose-Dependent Effect
viability at 5 µM (MV4-11): 94.4%
Activity (NCI-H929): Active
Activity (OCI-AML-5): Active
Activity (Pfeiffer): Active
